Assay [1] is filed under the species Rattus norvegicus. Nature of the assay: Selectivity index, ratio of IC50 for partially purified Fischer-344 rat kidney ALR1 to IC50 for partially purified Fischer-344 rat lens ALR2. The settings on record: Lens of camera-type eye.
Assay [2] has as its target Aldo-keto reductase family 1 member A1 (Rattus norvegicus, UniProt P51635). As to the kind of experiment: Inhibition of partially purified Fischer-344 rat kidney ALR1 using D,L-glycuronate as substrate assessed as NADPH consumption by spectrophotometry. In outline: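 Kidneys from Fischer-344 rats of both sexes homogenized in 3 vol 10 mM sodium phosphate buffer; 10,000g supernatant taken through ammonium sulfate fractions at 40%, 50% and 75% saturation. Last pellet redissolved in 10 mM sodium phosphate pH 7.2 with 2.0 mM EDTA and 2.0 mM β-mercaptoethanol, DEAE-treated, stored at −80 °C. Substrate D-glycuronate at 37 °C. NADPH loss read at 340 nm. Five concentrations, triplicate; IC50 by least squares on linear part of log(dose)–response.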

Assay [3] concerns the target Aldo-keto reductase family 1 member B1 (Rattus norvegicus, UniProt P07943). As to the kind of experiment: Inhibition of partially purified Fischer-344 rat lens ALR2 using D,L-glyceraldehyde as substrate assessed as NADPH consumption by spectrophotometry. Details: species or system Lens of camera-type eye. In outline: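 Supernatant brought to 40% ammonium sulfate saturation and spun again; supernatant used directly or kept ≤24 h at −80 °C. Compounds dissolved in 0.2 M NaHCO3. Substrate D,L-glyceraldehyde at 30 °C; NADPH loss at 340 nm. Five concentrations, triplicate; IC50 by least-squares fit of linear log(dose)–response region.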

Each structure is given as a SMILES string. Bounds are passed on as bounds.

Aldo-keto reductase family 1 member A1, sequence (P51635 whole entry, looked up): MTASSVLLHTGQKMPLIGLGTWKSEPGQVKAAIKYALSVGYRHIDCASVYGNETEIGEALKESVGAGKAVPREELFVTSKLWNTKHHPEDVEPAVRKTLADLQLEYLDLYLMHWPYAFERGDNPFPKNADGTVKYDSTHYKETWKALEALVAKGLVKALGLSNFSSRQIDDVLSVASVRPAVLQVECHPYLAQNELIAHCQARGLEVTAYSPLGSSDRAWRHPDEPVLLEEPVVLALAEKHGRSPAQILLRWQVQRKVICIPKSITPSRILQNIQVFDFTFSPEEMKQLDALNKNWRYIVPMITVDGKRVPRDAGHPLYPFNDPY

For orientation: IC50 means the concentration that inhibits the measured activity by half. Regarding `O=C(O)Cn1ccc(C(=O)c2ccc(-c3ccccc3)cc2)c1`, the Ratio IC50 in assay [1] turned out to be 153. The values for the half-maximal inhibitory concentration (IC50) in assay [2] and in assay [3] were 52.5 µM and 0.344 µM, respectively.
As to `O=C(O)Cn1cccc1C(=O)c1ccccc1`, the Ratio IC50 in assay [1] was > 4.54. In addition, the concentration for half-maximal inhibition (IC50) in assay [2] is > 100 µM; in assay [3], 22 µM.
As to `O=C(c1ccccc1)c1cccn1-c1cnn(O)c1`, in assay [1], the Ratio IC50 is > 7.41. For the same compound, the concentration for half-maximal inhibition (IC50) in assay [2] is > 100 µM; in assay [3] it was 13.5 µM.
`COc1ccc(C(=O)c2cccn2-c2cnn(O)c2)cc1`: the Ratio IC50 in assay [1] was > 6.67. The IC50 in assay [2] is > 100 µM; in assay [3] it was 15.1 µM.
Taken in the same sequence, the figures for `COc1ccc(C(=O)c2cccn2CC(=O)O)cc1` were > 21.9, > 100 µM and 4.57 µM.
For `O=C(c1ccc(-c2ccccc2)cc1)c1ccn(-c2cnn(O)c2)c1`, the Ratio IC50 in assay [1] came out at 88.9. In addition, the IC50 in assay [2] was 62.1 µM; in assay [3] it was 0.698 µM.
Turning to `O=C(O)Cn1cccc1C(=O)c1ccc(-c2ccccc2)cc1`, the Ratio IC50 in assay [1] was > 14.3. Besides, the concentration for half-maximal inhibition (IC50) was > 100 µM in assay [2] and 7 µM in assay [3].
Take `O=C(c1ccccc1)c1ccn(-c2cnn(O)c2)c1`: the Ratio IC50 in assay [1] stood at 9.46. For the same compound, the 50% inhibitory concentration (IC50) in assay [2] amounted to 10.8 µM; in assay [3], 1.14 µM.
As for `COc1ccc(C(=O)c2ccn(-c3cnn(O)c3)c2)cc1`, the Ratio IC50 in assay [1] was 11.2. Also, the IC50 in assay [2] turned out to be 10.8 µM; in assay [3] it was 0.708 µM.
On to `O=C(O)Cn1ccc(C(=O)c2ccccc2)c1`, for which, in assay [1], the Ratio IC50 was > 50.8. Also, the IC50 in assay [2] was > 100 µM.
Regarding `O=C(c1ccc(-c2ccccc2)cc1)c1cccn1-c1cnn(O)c1`, the Ratio IC50 in assay [1] is > 10.2. Further, the IC50 in assay [2] was > 100 µM; in assay [3], 9.81 µM.
For `COc1ccc(C(=O)c2ccn(CC(=O)O)c2)cc1`, the Ratio IC50 in assay [1] is > 62.4. The IC50 is > 100 µM in assay [2] and 1.6 µM in assay [3].

The record behind these values is ChEMBL document CHEMBL2413028, “1-Hydroxypyrazole as a bioisostere of the acetic acid moiety in a series of aldose reductase inhibitors” (Bioorg Med Chem, 2013).
